By logP is commonly meant a log measure of how a compound divides between an organic and an aqueous phase.

Data set [1] is described as follows: Lipophilicity, log P of the compound in 0.1 N HCl solution. The format is physicochemical. The gist of the method: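 Partition coefficients of the hydrochloride salts were measured from 0.1 N HCl solution unless a footnote says otherwise. Some entries were not measured. They were calculated by adding the Δlog P of the corresponding phenanthrene analogues to the measured log P of a reference hydrochloride.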

In data set [2] the test system is Plasmodium berghei. The data set is described as follows: Antimalarial activity against Plasmodium berghei. The format is functional.
Where [3] appears, read: 0.1 N HCl solution, read-out: logP.

As for `CC(C)(C)c1cc(C(O)CC2CCCCN2)c2cc(Cl)ccc2n1` (stereo unspecified), the logP in data set [1] (setting [3]) was 2.74. In addition, the “log(1/C)” value in data set [2] was determined as 2.48.

In the case of `CCCNCC(O)c1cc(-c2ccccc2)nc(-c2ccccc2)c1` (stereo unspecified), the logP in data set [1] (setting [3]) is 3.03.

On to `CCCCNCC(O)c1cc(-c2ccccc2)nc(-c2ccccc2)c1` (stereo unspecified), for which the logP in data set [1] (setting [3]) came to 3.47.

Turning to `CCCCCNCC(O)c1cc(-c2ccccc2)nc(-c2ccccc2)c1` (stereo unspecified), in data set [1] (setting [3]), the logP amounted to 3.97.

For the compound `OC(c1cc(-c2ccccc2)nc(-c2ccccc2)c1)C1CCCCN1` (stereo unspecified), in data set [1] (setting [3]), the logP was 3.18.

In the case of `CCN(CC)CC(O)c1cc(-c2ccccc2)nc2ccccc12` (stereo unspecified), the lipophilicity (logP) in data set [1] (setting [3]) was found to be 0.94.

Consider `CCCN(CCC)CC(O)c1cc(-c2ccccc2)nc2ccccc12` (stereo unspecified), for which the logP in data set [1] (setting [3]) came out at 1.69.

As for `CCCCN(CCCC)CC(O)c1cc(-c2ccccc2)nc2ccccc12` (stereo unspecified), in data set [1] (setting [3]), the logP is 2.57.

Turning to `CCCCCN(CCCCC)CC(O)c1cc(-c2ccccc2)nc2ccccc12` (stereo unspecified), the lipophilicity (logP) in data set [1] (setting [3]) is 3.58.

As to `CCCCCCN(CCCCCC)CC(O)c1cc(-c2ccccc2)nc2ccccc12` (stereo unspecified), the logP in data set [1] (setting [3]) came to 4.51.

For `CCCCCCCN(CCCCCCC)CC(O)c1cc(-c2ccccc2)nc2ccccc12` (stereo unspecified), the logP in data set [1] (setting [3]) was 5.51.

As for `CNCC(O)c1cc(-c2ccccc2)nc2ccccc12` (stereo unspecified), the log partition coefficient (logP) in data set [1] (setting [3]) turned out to be 0.55.

In the case of `CCNCC(O)c1cc(-c2ccccc2)nc2ccccc12` (stereo unspecified), the log partition coefficient (logP) in data set [1] (setting [3]) amounted to 0.99.

With `CCCNCC(O)c1cc(-c2ccccc2)nc2ccccc12` (stereo unspecified), the logP in data set [1] (setting [3]) came to 1.43.

Regarding `CCCCNCC(O)c1cc(-c2ccccc2)nc2ccccc12` (stereo unspecified), in data set [1] (setting [3]), the logP is 1.87.

For `CCCCCNCC(O)c1cc(-c2ccccc2)nc2ccccc12` (stereo unspecified), the logP in data set [1] (setting [3]) was 2.37.

Regarding `OC(c1cc(-c2ccccc2)nc2ccccc12)C1CCCCN1` (stereo unspecified), in data set [1] (setting [3]), the logP worked out at 1.58.

Turning to `CN(C)CC(O)c1cc2ccccc2c2ccccc12` (stereo unspecified), the logP in data set [1] (setting [3]) turned out to be 1.08.

As to `CCCCN(CCCC)CC(O)c1ccc2cc(Cl)cc(Cl)c2n1` (stereo unspecified), the lipophilicity (logP) in data set [1] (setting [3]) stood at 2.46.

Take `CCCCCCN(CCCCCC)CC(O)c1ccc2cc(Cl)cc(Cl)c2n1` (stereo unspecified): the logP in data set [1] (setting [3]) is 4.4.

Regarding `CCCCN(CCCC)CC(O)c1ccc2cc(OC)c(Cl)cc2n1` (stereo unspecified), the log partition coefficient (logP) in data set [1] (setting [3]) is 1.73.

For the compound `CCCCN(CCCC)CC(O)c1cc(OC)c2cc(Cl)cc(Cl)c2n1` (stereo unspecified), in data set [1] (setting [3]), the log partition coefficient (logP) turned out to be 2.44.

In the case of `CCCCCCN(CCCCCC)CC(O)c1cc(OC)c2cc(Cl)cc(Cl)c2n1` (stereo unspecified), the logP in data set [1] (setting [3]) came out at 4.38.

Take `CCCCN(CCCC)CC(O)c1cc(OC)c2cc(OC)c(Cl)cc2n1` (stereo unspecified): the logP in data set [1] (setting [3]) came to 1.71.

On to `CCN1C=CN(CC(O)c2cc(-c3ccc(F)cc3)nc3cc(F)ccc23)C=C1` (stereo unspecified), for which the logP in data set [1] (setting [3]) is 3.32.

Take `CCCCN(CCCC)CC(O)c1c(C)c(-c2ccc(C)cc2C)nc2c1ccc1ccccc12` (stereo unspecified): the logP in data set [1] (setting [3]) was 6.

For the compound `Cc1ccc(Oc2cc(C(O)CC3CCCCN3)c3cc(Cl)ccc3n2)cc1` (stereo unspecified), the log partition coefficient (logP) in data set [1] (setting [3]) was 3.4.

As to `CCC1C[N+]2(CC(O)c3ccnc4ccc(OC)cc34)CCC1CC2` (stereo unspecified), in data set [1] (setting [3]), the log partition coefficient (logP) worked out at 2.31.

On to `O=C(Nc1cccc(C(F)(F)F)c1)c1cc(C(O)CC2CCCCN2)c2cccc(C(F)(F)F)c2n1` (stereo unspecified), for which, in data set [1] (setting [3]), the log partition coefficient (logP) is 2.3.

Consider `CCC1C[N+]2(c3ccnc4ccc(OC(C)CO)cc34)CCC1CC2` (stereo unspecified), for which the logP in data set [1] (setting [3]) is 2.31.

As to `CC(C)(C)CC(C)(C)NCC(O)c1c2ccccc2cc2ccccc12` (stereo unspecified), the logP in data set [1] (setting [3]) was 3.46.

Take `CCN(CC)CC(O)c1ccc(Cl)c2ccccc12` (stereo unspecified): the logP in data set [1] (setting [3]) was determined as 0.56.

As for `CCCCN(CCCC)CC(O)c1ccc(Cl)c2ccccc12` (stereo unspecified), in data set [1] (setting [3]), the log partition coefficient (logP) was found to be 2.19.

Consider `CCCCCCCCCCN(CCCCCCCCCC)CC(O)c1ccc(Cl)c2ccccc12` (stereo unspecified), for which the log partition coefficient (logP) in data set [1] (setting [3]) came out at 8.13.

Turning to `CCCCN(CCCC)CC(O)c1cccc2cc(Cl)ccc12` (stereo unspecified), in data set [1] (setting [3]), the logP amounted to 2.19.

For the compound `CCCCCCCN(CCCCCCC)CC(O)c1cccc2ccc3c4ccccc4cc(Br)c3c12` (stereo unspecified), the logP in data set [1] (setting [3]) was found to be 7.69.

For the compound `CCCCCCCN(CCCCCCC)CC(O)c1cc2ccncc2c2cc(Br)ccc12` (stereo unspecified), the logP in data set [1] (setting [3]) is 4.89. In data set [2], the “log(1/C)” value is 2.12.

As for `CCCCCCN(CCCCCC)CC(O)c1cnc2cc(Cl)ccc2c1Cl` (stereo unspecified), in data set [1] (setting [3]), the log partition coefficient (logP) is 5.4.

Consider `CCCCCCN(CCCCCC)CC(O)c1ccc(Cl)c2ncccc12` (stereo unspecified), for which, in data set [1] (setting [3]), the logP is 3.69.

In the case of `CCCCCCCN(CCCCCCC)CC(O)c1ccc(Cl)c2c(C)ccnc12` (stereo unspecified), the logP in data set [1] (setting [3]) turned out to be 5.25.

With `CCCCN(CCCC)CC(O)c1cc(-c2ccc(Cl)cc2)c2cc(Cl)cc(Cl)c2n1` (stereo unspecified), in data set [1] (setting [3]), the lipophilicity (logP) was 5.13.

On to `CCCCN(CCCC)CC(O)c1cc(-c2ccc(Cl)cc2)c2cc(OC)c(Cl)cc2n1` (stereo unspecified), for which, in data set [1] (setting [3]), the log partition coefficient (logP) was found to be 4.4.

Consider `CCCCN(CCCC)CC(O)c1cc(-c2ccc(Cl)cc2)c2cc(-c3ccccc3)ccc2n1` (stereo unspecified), for which, in data set [1] (setting [3]), the logP was found to be 5.67.

In the case of `O=C(O)CCNCC(O)c1cc2ccccc2c2ccccc12` (stereo unspecified), in data set [1] (setting [3]), the logP came to 0.6.

For `C=CCN(CC=C)CC(O)c1cc2ccccc2c2ccccc12` (stereo unspecified), the lipophilicity (logP) in data set [1] (setting [3]) was 0.59.

On to `OCCN(CC(O)c1cc2ccccc2c2ccccc12)C1CCCCC1` (stereo unspecified), for which, in data set [1] (setting [3]), the logP came out at 2.

Regarding `OC(CC1CC2CCN1CC2)c1cc2ccccc2c2cc(Br)ccc12` (stereo unspecified), in data set [1] (setting [3]), the logP worked out at 2.98.

Take `OC(CC1CC2CCC(CC2)C1)c1cc2ccccc2c2cc(Br)ccc12` (stereo unspecified): in data set [1] (setting [3]), the log partition coefficient (logP) amounted to 3.74.

Regarding `OC(CN1C=COC=C1)c1cc(-c2ccc(Cl)cc2)nc2cc(Cl)ccc12` (stereo unspecified), in data set [1] (setting [3]), the log partition coefficient (logP) was 1.14.

Consider `OC(CN1C=COC=C1)c1cc(-c2ccc(F)cc2)nc2cc(F)ccc12` (stereo unspecified), for which the logP in data set [1] (setting [3]) was determined as 0.

For the compound `OC(CN1C=CN(c2ccccc2)C=C1)c1cc(-c2ccc(F)cc2)nc2cc(F)ccc12` (stereo unspecified), the logP in data set [1] (setting [3]) was found to be 4.26.

For the compound `OC(CN1CCCCC1)c1c2ccccc2nc2c1ccc1ccccc12` (stereo unspecified), the log partition coefficient (logP) in data set [1] (setting [3]) was found to be 3.51.

For the compound `CCCCN(CCCC)CC(O)c1cc(-c2cccc(O)c2)nc2c(Cl)cc(Cl)cc12` (stereo unspecified), in data set [1] (setting [3]), the logP came to 3.75.

`CCCCCCCCN(CCCCCCCC)CC(O)c1cc(-c2ccc(Cl)c(Cl)c2)nc2ccc(OC)cc12` (stereo unspecified): the lipophilicity (logP) in data set [1] (setting [3]) came to 8.34.

Turning to `Cc1ccc(Oc2cc(C(O)CC3CCCCN3)c3ccccc3n2)cc1` (stereo unspecified), in data set [1] (setting [3]), the logP came to 2.69.

Turning to `CCCCCCCCCN(CCCCCCCCC)CCC(O)c1cc2ccc(C(F)(F)F)cc2c2cc(C(F)(F)F)ccc12` (stereo unspecified), the logP in data set [1] (buffer) is recorded as 9.77.

Consider `CC(C)(C)c1cc(C(O)CC2CCCCN2)c2ccccc2n1` (stereo unspecified), for which, in data set [1] (setting [3]), the logP is 2.03. In data set [2], the “log(1/C)” value was 2.08.

`CCCCCCCN(CCCCCCC)CC(O)c1cc(-c2ccc(Cl)c(Cl)c2)nc(-c2ccc(Cl)c(Cl)c2)c1` (stereo unspecified): the log partition coefficient (logP) in data set [1] (buffer) was 9.95.

The record behind these values is ChEMBL document CHEMBL3227967, “Quantitative structure-activity relationships in 1-aryl-2-(alkylamino)ethanol antimalarials” (J Med Chem, 1979).
